Assay [1] deals with T1, 17-beta-hydroxysteroid dehydrogenase type 2 (Homo sapiens, UniProt P37059).
T1 sequence (P37059 whole entry): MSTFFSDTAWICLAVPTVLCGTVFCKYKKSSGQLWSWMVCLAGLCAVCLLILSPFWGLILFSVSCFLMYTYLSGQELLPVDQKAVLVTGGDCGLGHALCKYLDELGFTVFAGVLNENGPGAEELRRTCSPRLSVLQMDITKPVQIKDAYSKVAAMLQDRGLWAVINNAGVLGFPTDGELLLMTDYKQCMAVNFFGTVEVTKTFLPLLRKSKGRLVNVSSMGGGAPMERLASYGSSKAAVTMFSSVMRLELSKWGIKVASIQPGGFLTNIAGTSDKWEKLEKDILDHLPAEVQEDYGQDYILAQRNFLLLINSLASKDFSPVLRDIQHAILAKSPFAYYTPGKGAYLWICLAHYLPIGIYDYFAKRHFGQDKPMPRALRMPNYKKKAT
The assay is described as follows: Inhibition of 17beta-HSD2 (unknown origin) expressed in HEK293 cells lysate. The class given is cell-free. The essentials: (§1)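 Human 17β-HSD2 from lysates of calcium-phosphate-transfected HEK-293 cells (harvested 48 h). Incubated 10 min at 37 °C in TS2 buffer (pH 7.4) with inhibitor or 0.2% DMSO/chloroform. Substrate 190 nM unlabeled plus 10 nM radiolabeled estradiol with 500 μM NAD+. Stopped with excess estradiol/estrone. Radiolabeled steroids separated by TLC and counted; at least three independent measurements. Rest activity at 20 μM as % of control.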

In assay [2] the target is T2, 17-beta-hydroxysteroid dehydrogenase type 1 (Homo sapiens, UniProt P14061).
T2 sequence (P14061 whole entry): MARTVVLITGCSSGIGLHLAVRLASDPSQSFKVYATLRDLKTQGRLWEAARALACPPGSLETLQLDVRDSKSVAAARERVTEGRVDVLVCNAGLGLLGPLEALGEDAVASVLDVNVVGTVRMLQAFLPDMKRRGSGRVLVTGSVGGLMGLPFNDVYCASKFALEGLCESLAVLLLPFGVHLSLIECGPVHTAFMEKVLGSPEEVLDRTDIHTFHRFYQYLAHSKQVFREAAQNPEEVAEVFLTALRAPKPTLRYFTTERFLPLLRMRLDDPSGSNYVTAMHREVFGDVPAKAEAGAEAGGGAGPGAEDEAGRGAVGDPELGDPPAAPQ
In words: Inhibition of 17beta-HSD1 (unknown origin) expressed in HEK293 cells lysate. The class given is cell-free. The procedure, abridged: (§2)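 Lysate of HEK-293 cells transfected by calcium phosphate with human 17β-HSD1, harvested after 48 h. Incubated 10 min at 37 °C in TS2 buffer (pH 7.4) with inhibitor or 0.2% DMSO/chloroform. Substrate 190 nM unlabeled plus 10 nM radiolabeled estrone with 500 μM NADPH. Stopped with excess estradiol/estrone. TLC separation and scintillation counting; at least three independent measurements.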

In assay [3] the target is T3, 11-beta-hydroxysteroid dehydrogenase 1 (Homo sapiens, UniProt P28845). In words: Inhibition of 11beta-HSD1 (unknown origin) expressed in HEK293 cells lysate assessed as residual enzyme activity at 20 uM. The class given is cell-free. The procedure, abridged: (§3)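 Lysates of stably transfected cells expressing 11β-HSD1 or 11β-HSD2, 10 min at 37 °C in TS2 buffer (pH 7.4) with inhibitor or 0.2% DMSO solvent. Reactions stopped after 10 min with excess unlabeled cortisone/cortisol. Steroids separated by TLC and quantified by scintillation counting. At least three independent measurements. Lines 2 and 3 report rest activity at 20 μM as % of control.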
Target sequence in this assay (P28845 whole entry, looked up): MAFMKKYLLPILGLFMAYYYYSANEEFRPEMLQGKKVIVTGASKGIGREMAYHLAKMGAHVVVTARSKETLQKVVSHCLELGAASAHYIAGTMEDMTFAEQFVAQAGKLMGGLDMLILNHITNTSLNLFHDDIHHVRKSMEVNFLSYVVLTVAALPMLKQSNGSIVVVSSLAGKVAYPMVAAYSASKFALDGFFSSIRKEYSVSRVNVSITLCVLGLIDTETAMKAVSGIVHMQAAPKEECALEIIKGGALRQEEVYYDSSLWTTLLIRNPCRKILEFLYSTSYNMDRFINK

For assay [4], the target named is T4, 11-beta-hydroxysteroid dehydrogenase type 2 (Homo sapiens) (UniProt P80365).
T4 sequence (whole entry): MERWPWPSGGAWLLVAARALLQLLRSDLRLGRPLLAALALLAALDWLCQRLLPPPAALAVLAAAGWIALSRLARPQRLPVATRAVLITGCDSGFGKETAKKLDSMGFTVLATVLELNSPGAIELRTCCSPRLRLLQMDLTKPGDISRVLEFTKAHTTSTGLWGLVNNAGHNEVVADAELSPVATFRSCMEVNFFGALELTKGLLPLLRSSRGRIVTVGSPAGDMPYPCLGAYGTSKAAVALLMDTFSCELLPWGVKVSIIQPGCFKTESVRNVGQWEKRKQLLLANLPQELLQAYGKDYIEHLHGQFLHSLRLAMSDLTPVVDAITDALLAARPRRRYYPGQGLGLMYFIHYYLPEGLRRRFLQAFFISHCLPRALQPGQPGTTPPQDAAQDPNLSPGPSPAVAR
The assay is described as follows: Inhibition of 11beta-HSD2 (unknown origin) expressed in HEK293 cells lysate assessed as residual enzyme activity at 20 uM. The class given is cell-free. The essentials:
as §3

For assay [5], the target named is T5, 17-beta-hydroxysteroid dehydrogenase type 3 (Homo sapiens) (UniProt P37058).
T5 sequence (whole entry): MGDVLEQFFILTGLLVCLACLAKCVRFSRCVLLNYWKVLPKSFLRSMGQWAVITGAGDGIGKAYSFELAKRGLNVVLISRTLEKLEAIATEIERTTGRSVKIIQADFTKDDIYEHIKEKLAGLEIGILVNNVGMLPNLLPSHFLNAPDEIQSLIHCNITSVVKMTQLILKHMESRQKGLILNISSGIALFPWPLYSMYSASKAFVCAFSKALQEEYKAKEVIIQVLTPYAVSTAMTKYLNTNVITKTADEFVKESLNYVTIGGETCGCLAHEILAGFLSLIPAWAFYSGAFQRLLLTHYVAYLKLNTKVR
The assay is described as follows: Inhibition of 17beta-HSD3 (unknown origin) expressed in intact HEK293 cells assessed as residual enzyme activity at 20 uM. The class given is cell-based. The essentials:
(§4)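 HEK-293 cells transiently transfected with 17β-HSD3 by calcium phosphate were seeded at 15 000 cells/well and tested 24 h later in charcoal-treated DMEM. Inhibitor was preincubated 20 min at 37 °C. Substrate was 190 nM unlabeled plus 10 nM radiolabeled androstenedione for 30 min. Reactions stopped with excess androstenedione/testosterone. TLC separation and scintillation counting.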

Assay [6] deals with T1, 17-beta-hydroxysteroid dehydrogenase type 2. In words: Inhibition of 17beta-HSD2 (unknown origin) expressed in intact HEK293 cells. The class given is cell-based. The procedure, abridged: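 Transfected HEK-293 cells were seeded at 15 000 cells/well 24 h after transfection and assayed 24 h later in charcoal-treated DMEM. Inhibitor was preincubated 20 min at 37 °C, followed by 190 nM unlabeled plus 10 nM radiolabeled estradiol for 20 min. Reactions stopped with excess estradiol/estrone. Steroids separated by TLC and measured by scintillation counting.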

Assay [7] deals with T3, 11-beta-hydroxysteroid dehydrogenase 1. The assay is described as follows: Inhibition of 11beta-HSD1 (unknown origin) expressed in HEK293 cells lysate. The class given is cell-free. The essentials: as §3
Target sequence in this assay (P28845 whole entry): as the sequence (P28845 whole entry, looked up) above
The target in assay [8] is T6, 17-beta-hydroxysteroid dehydrogenase type 3 (Homo sapiens, UniProt P37058).
T6 sequence (P37058 whole entry): T5 sequence (whole entry)
In words: Inhibition of 17beta-HSD3 (unknown origin) expressed in intact HEK293 cells. The class given is cell-based. The procedure, abridged:
as §4

Assay [9] deals with T7, 17-beta-hydroxysteroid dehydrogenase type 1 (Homo sapiens) (UniProt P14061).
T7 sequence (whole entry): T2 sequence (P14061 whole entry)
The assay is described as follows: Inhibition of 17beta-HSD1 (unknown origin) expressed in HEK293 cells lysate assessed as residual enzyme activity at 20 uM. The class given is cell-free. The procedure, abridged:
as §2

The target of assay [10] is T8, 17-beta-hydroxysteroid dehydrogenase type 2 (Homo sapiens) (UniProt P37059).
T8 sequence (whole entry): T1 sequence (P37059 whole entry)
The assay is described as follows: Inhibition of 17beta-HSD2 (unknown origin) expressed in HEK293 cells lysate assessed as residual enzyme activity at 20 uM. The class given is cell-free. The essentials:
as §1

As a reminder, the IC50 is the concentration needed to halve the response being measured.

Bounds are passed on as bounds.

`Cc1cc(S(=O)(=O)Nc2cccc(O)c2)c(C)cc1Cl`: the 50% inhibitory concentration (IC50) in [1] is 1 µM; in assay [2], 18 µM. Further, the Activity in assay [3] was over 70%; in assay [4] it was over 70%; in [5] it was 53%.
In the case of `CC(C)(C)c1ccc(S(=O)(=O)Oc2ccccc2O)cc1`, the IC50 in assay [1] was 0.24 µM; in assay [6], 0.52 µM; in [7] it was 2.1 µM; in [8], 8.5 µM. The values for the Activity in assay [9], in assay [4] and in [10] were over 70%, over 70% and 6%, respectively.

For the origin of these results see ChEMBL document CHEMBL3351838, “Ligand-based pharmacophore modeling and virtual screening for the discovery of novel 17β-hydroxysteroid dehydrogenase 2 inhibitors” (J Med Chem, 2014).
